Laboratory results published in ChEMBL document CHEMBL3600382, “A-ring substituted 17β-arylsulfonamides of 17β-aminoestra-1,3,5(10)-trien-3-ol as highly potent reversible inhibitors of steroid sulfatase” (Bioorg Med Chem, 2015).

Legend:
[1] = Cytotoxicity against human NCI-ADR-RES cells; format: functional
[2] = Cytotoxicity against human Hs578T cells; format: functional; details: Hs-578T
NCI-H23 = assay: Cytotoxicity against human NCI-H23 cells; format: functional
OVCAR-5 = assay: Cytotoxicity against human OVCAR5 cells; format: functional
CCRF-CEM = assay: Cytotoxicity against human CCRF-CEM cells; format: functional
MDA-MB-435 = assay: Cytotoxicity against human MDA-MB-435 cells; format: functional
ACHN = assay: Cytotoxicity against human ACHN cells; format: functional
786-0 = assay: Cytotoxicity against human 786-0 cells; format: functional
M14 = assay: Cytotoxicity against human M14 cells; format: functional
MCF7 = assay: Cytotoxicity against human MCF7 cells; format: functional
SNB-75 = assay: Cytotoxicity against human SNB75 cells; format: functional
NCI-H226 = assay: Cytotoxicity against human NCI-H226 cells; format: functional
SF-295 = assay: Cytotoxicity against human SF295 cells; format: functional
LOX IMVI = assay: Cytotoxicity against human LOXIMVI cells; format: functional
MDA-MB-468 = assay: Cytotoxicity against human MDA-MB-468 cells; format: functional
UACC-257 = assay: Cytotoxicity against human UACC257 cells; format: functional
CAKI-1 = assay: Cytotoxicity against human Caki1 cells; format: functional
SK-MEL-2 = assay: Cytotoxicity against human SK-MEL-2 cells; format: functional
OVCAR-8 = assay: Cytotoxicity against human OVCAR8 cells; format: functional
T47D = assay: Cytotoxicity against human T47D cells; format: functional
SR = assay: Cytotoxicity against human SR cells; format: functional
MDA-MB-231 = assay: Cytotoxicity against human MDA-MB-231 cells; format: functional
SK-OV-3 = assay: Cytotoxicity against human SKOV3 cells; format: functional
OVCAR-3 = assay: Cytotoxicity against human OVCAR3 cells; format: functional
MOLT-4 = assay: Cytotoxicity against human MOLT4 cells; format: functional
SF-539 = assay: Cytotoxicity against human SF539 cells; format: functional
[3] = Cytotoxicity against human EKVX cells; format: functional
SF-268 = assay: Cytotoxicity against human SF268 cells; format: functional
HOP-92 = assay: Cytotoxicity against human HOP92 cells; format: functional
RPMI-8226 = assay: Cytotoxicity against human RPMI8226 cells; format: functional
KM12 = assay: Cytotoxicity against human KM12 cells; format: functional
UACC-62 = assay: Cytotoxicity against human UACC62 cells; format: functional
BT-549 = assay: Cytotoxicity against human BT549 cells; format: functional
U-251 = assay: Cytotoxicity against human U251 cells; format: functional
HL-60(TB) = assay: Cytotoxicity against human HL-60(TB) cells; format: functional
HCC 2998 = assay: Cytotoxicity against human HCC2998 cells; format: functional
PC-3 = assay: Cytotoxicity against human PC3 cells; format: functional
A498 = assay: Cytotoxicity against human A498 cells; format: functional
SW-620 = assay: Cytotoxicity against human SW620 cells; format: functional
NCI-H460 = assay: Cytotoxicity against human NCI-H460 cells; format: functional
SK-MEL-5 = assay: Cytotoxicity against human SK-MEL-5 cells; format: functional
COLO 205 = assay: Cytotoxicity against human COLO205 cells; format: functional
IGROV-1 = assay: Cytotoxicity against human IGROV1 cells; format: functional
SN12C = assay: Cytotoxicity against human SN12C cells; format: functional
A549 = assay: Cytotoxicity against human A549 cells; format: functional
TK-10 = assay: Cytotoxicity against human TK10 cells; format: functional
RXF 393 = assay: Cytotoxicity against human RXF393 cells; format: functional
HT-29 = assay: Cytotoxicity against human HT-29 cells; format: functional
Steryl-sulfatase [4] = molecular target: T1, Steryl-sulfatase (Homo sapiens, UniProt P08842); assay: Reversible inhibition of STS (unknown origin) using 4-MUS as substrate measured over 10 mins by fluorescence assay; details: read-out: Ki(app)
T1 sequence (P08842 whole entry): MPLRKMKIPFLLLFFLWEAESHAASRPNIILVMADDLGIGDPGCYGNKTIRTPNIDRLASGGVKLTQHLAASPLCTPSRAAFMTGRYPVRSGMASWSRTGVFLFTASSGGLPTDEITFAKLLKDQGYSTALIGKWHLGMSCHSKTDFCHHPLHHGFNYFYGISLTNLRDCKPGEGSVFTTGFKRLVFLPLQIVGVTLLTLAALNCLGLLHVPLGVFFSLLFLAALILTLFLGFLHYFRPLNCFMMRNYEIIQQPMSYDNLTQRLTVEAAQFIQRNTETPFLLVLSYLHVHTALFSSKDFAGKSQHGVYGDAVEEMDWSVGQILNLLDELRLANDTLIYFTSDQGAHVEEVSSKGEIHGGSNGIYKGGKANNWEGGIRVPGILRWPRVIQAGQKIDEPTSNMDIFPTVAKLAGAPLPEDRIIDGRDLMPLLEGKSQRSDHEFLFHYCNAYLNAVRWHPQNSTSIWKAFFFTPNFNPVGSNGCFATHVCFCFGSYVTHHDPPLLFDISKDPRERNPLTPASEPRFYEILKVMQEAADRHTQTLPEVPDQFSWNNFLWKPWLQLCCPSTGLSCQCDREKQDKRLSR
In short: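 Purified STS at 10 nM final with 200 µM 4-MUS in 0.1 M Tris-HCl pH 7.0 (enzyme stock contained Triton X-100). Eleven inhibitor levels, 5 nM–5 µM, were added from DMSO/buffer. 4-Methylumbelliferone fluorescence (ex 360, em 460 nm) was followed for 10 min at 24 °C, in quadruplicate, with no-enzyme controls. Vi/V0 initial rates were fitted for IC50. K_i^app was the IC50-vs-[E]T intercept at 10–80 nM STS.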

Steryl-sulfatase [5] = molecular target: T1, Steryl-sulfatase; assay: Inhibition of STS (unknown origin) using 4-MUS as substrate measured over 10 mins by fluorescence assay
In short: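 Purified STS (10 nM final) in 0.1 M Tris-HCl pH 7.0 containing Triton X-100, 4-MUS 200 µM final, and inhibitor at eleven concentrations (5 nM–5 µM). Ex 360/em 460 fluorescence read over 10 min at 24 °C, in quadruplicate, with no-enzyme controls. Vi/V0 from initial rates fit to a slope-factor equation. For tight binders, Ki app is the y-intercept of IC50 vs [E] (10–80 nM).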

## C[C@]12CC[C@@H]3c4ccc(O)cc4CC[C@H]3[C@@H]1CC[C@@H]2NS(=O)(=O)c1cccc(Br)c1
[1]
  GI50: 1000 nM
[2]
  GI50: 4000 nM
NCI-H23
  GI50: 1000 nM
OVCAR-5
  GI50: 1000 nM
CCRF-CEM
  GI50: 1000 nM
MDA-MB-435
  GI50: 1000 nM
ACHN
  GI50: 1000 nM
786-0
  GI50: 1000 nM
M14
  GI50: 1000 nM
MCF7
  GI50: 3700 nM
SNB-75
  GI50: 1000 nM
NCI-H226
  GI50: 1000 nM
SF-295
  GI50: 1000 nM
LOX IMVI
  GI50: 1000 nM
MDA-MB-468
  GI50: 2400 nM
UACC-257
  GI50: 1000 nM
CAKI-1
  GI50: 1000 nM
SK-MEL-2
  GI50: 1000 nM
OVCAR-8
  GI50: 1000 nM
T47D
  GI50: 5000 nM
SR
  GI50: 1000 nM
MDA-MB-231
  GI50: 3900 nM
SK-OV-3
  GI50: 1000 nM
OVCAR-3
  GI50: 1000 nM
MOLT-4
  GI50: 1000 nM
SF-539
  GI50: 1000 nM
[3]
  GI50: 1000 nM
SF-268
  GI50: 1000 nM
HOP-92
  GI50: 1000 nM
RPMI-8226
  GI50: 1000 nM
KM12
  GI50: 1000 nM
UACC-62
  GI50: 1000 nM
BT-549
  GI50: 3100 nM
U-251
  GI50: 1000 nM
HL-60(TB)
  GI50: 1000 nM
HCC 2998
  GI50: 1000 nM
PC-3
  GI50: 1000 nM
A498
  GI50: 1000 nM
SW-620
  GI50: 1000 nM
NCI-H460
  GI50: 1000 nM
SK-MEL-5
  GI50: 1000 nM
COLO 205
  GI50: 1000 nM
IGROV-1
  GI50: 1000 nM
SN12C
  GI50: 1000 nM
A549
  GI50: 1000 nM
TK-10
  GI50: 1000 nM
RXF 393
  GI50: 1000 nM
HT-29
  GI50: 1000 nM

## C[C@]12CC[C@@H]3c4ccc(O)c(F)c4CC[C@H]3[C@@H]1CC[C@@H]2NS(=O)(=O)c1cccc(C(F)(F)F)c1
Steryl-sulfatase [4]
  Ki: 2.5 nM

## C[C@]12CC[C@@H]3c4cc([N+](=O)[O-])c(O)cc4CC[C@H]3[C@@H]1CC[C@@H]2NS(=O)(=O)c1ccc(-c2ccccc2)cc1
Steryl-sulfatase [5]
  IC50: 33 nM

## C[C@]12CC[C@@H]3c4cc([N+](=O)[O-])c(O)cc4CC[C@H]3[C@@H]1CC[C@@H]2NS(=O)(=O)c1cccc(Br)c1
Steryl-sulfatase [5]
  IC50: 50 nM

## C[C@]12CC[C@@H]3c4ccc(O)c([N+](=O)[O-])c4CC[C@H]3[C@@H]1CC[C@@H]2NS(=O)(=O)c1cccc(C(F)(F)F)c1
[1]
  GI50: 1000 nM
[2]
  GI50: 2200 nM
NCI-H23
  GI50: 1000 nM
OVCAR-5
  GI50: 1000 nM
CCRF-CEM
  GI50: 1000 nM
MDA-MB-435
  GI50: 1000 nM
ACHN
  GI50: 1000 nM
786-0
  GI50: 1000 nM
M14
  GI50: 1000 nM
MCF7
  GI50: 1800 nM
SNB-75
  GI50: 1000 nM
NCI-H226
  GI50: 1000 nM
SF-295
  GI50: 1000 nM
LOX IMVI
  GI50: 1000 nM
MDA-MB-468
  GI50: 2700 nM
UACC-257
  GI50: 1000 nM
CAKI-1
  GI50: 1000 nM
SK-MEL-2
  GI50: 1000 nM
OVCAR-8
  GI50: 1000 nM
T47D
  GI50: 1800 nM
SR
  GI50: 1000 nM
MDA-MB-231
  GI50: 1900 nM
SK-OV-3
  GI50: 1000 nM
OVCAR-3
  GI50: 1000 nM
MOLT-4
  GI50: 1000 nM
SF-539
  GI50: 1000 nM
[3]
  GI50: 1000 nM
SF-268
  GI50: 1000 nM
HOP-92
  GI50: 1000 nM
RPMI-8226
  GI50: 1000 nM
KM12
  GI50: 1000 nM
UACC-62
  GI50: 1000 nM
BT-549
  GI50: 1900 nM
U-251
  GI50: 1000 nM
HL-60(TB)
  GI50: 1000 nM
HCC 2998
  GI50: 1000 nM
PC-3
  GI50: 1000 nM
A498
  GI50: 1000 nM
SW-620
  GI50: 1000 nM
NCI-H460
  GI50: 1000 nM
SK-MEL-5
  GI50: 1000 nM
Steryl-sulfatase [5]
  IC50: 11 nM
COLO 205
  GI50: 1000 nM
IGROV-1
  GI50: 1000 nM
SN12C
  GI50: 1000 nM
A549
  GI50: 1000 nM
TK-10
  GI50: 1000 nM
RXF 393
  GI50: 1000 nM
HT-29
  GI50: 1000 nM

## C[C@]12CC[C@@H]3c4cc([N+](=O)[O-])c(O)cc4CC[C@H]3[C@@H]1CC[C@@H]2NS(=O)(=O)c1cccc(C(F)(F)F)c1
Steryl-sulfatase [5]
  IC50: 67 nM

## C[C@]12CC[C@@H]3c4ccc(O)cc4CC[C@H]3[C@@H]1CC[C@@H]2NS(=O)(=O)c1cccc(C(F)(F)F)c1
[1]
  GI50: 1000 nM
[2]
  GI50: 3200 nM
NCI-H23
  GI50: 1000 nM
OVCAR-5
  GI50: 1000 nM
CCRF-CEM
  GI50: 1000 nM
MDA-MB-435
  GI50: 1000 nM
ACHN
  GI50: 1000 nM
786-0
  GI50: 1000 nM
M14
  GI50: 1000 nM
MCF7
  GI50: 2700 nM
SNB-75
  GI50: 1000 nM
NCI-H226
  GI50: 1000 nM
SF-295
  GI50: 1000 nM
LOX IMVI
  GI50: 1000 nM
MDA-MB-468
  GI50: 4100 nM
UACC-257
  GI50: 1000 nM
CAKI-1
  GI50: 1000 nM
SK-MEL-2
  GI50: 1000 nM
OVCAR-8
  GI50: 1000 nM
T47D
  GI50: 3700 nM
SR
  GI50: 1000 nM
MDA-MB-231
  GI50: 2400 nM
SK-OV-3
  GI50: 1000 nM
OVCAR-3
  GI50: 1000 nM
MOLT-4
  GI50: 1000 nM
SF-539
  GI50: 1000 nM
[3]
  GI50: 1000 nM
SF-268
  GI50: 1000 nM
HOP-92
  GI50: 1000 nM
RPMI-8226
  GI50: 1000 nM
KM12
  GI50: 1000 nM
UACC-62
  GI50: 1000 nM
BT-549
  GI50: 2700 nM
U-251
  GI50: 1000 nM
HL-60(TB)
  GI50: 1000 nM
HCC 2998
  GI50: 1000 nM
PC-3
  GI50: 1000 nM
A498
  GI50: 1000 nM
SW-620
  GI50: 1000 nM
NCI-H460
  GI50: 1000 nM
SK-MEL-5
  GI50: 1000 nM
COLO 205
  GI50: 1000 nM
IGROV-1
  GI50: 1000 nM
SN12C
  GI50: 1000 nM
A549
  GI50: 1000 nM
TK-10
  GI50: 1000 nM
RXF 393
  GI50: 1000 nM
HT-29
  GI50: 1000 nM
